Reference: ChEMBL document CHEMBL1143593, “In vitro metabolism of phenoxypropoxybiguanide analogues in human liver microsomes to potent antimalarial dihydrotriazines” (J Med Chem, 2005)
Values after ≈ are worked out from the molar mass of the structure shown.

Columns and labels:
Plasmodium falciparum [1] = assay: In vitro antimalarial activity for DHFR wild-type, chloroquine and pyrimethamine-sensitive Plasmodium falciparum D6; format: functional, organism-based
Procedure, shortened: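 [3H]-hypoxanthine incorporation assay in folate-free medium. Two-fold dilutions; range 5000 (or 2500) ng/mL to 5 pg/mL for parent biguanides, 5 ng/mL to 5 fg/mL for dihydrotriazine metabolites. DMSO ≤0.002%. 37 °C under 90% N2/5% CO2/5% O2; label added at 48 h, harvest at 72 h, scintillation counting. Triplicate on three occasions; IC50 by sigmoid nonlinear regression versus drug-free controls.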

Plasmodium falciparum [2] = assay: In vitro antimalarial activity for DHFR mutant, chloroquine and pyrimethamine-resistant Plasmodium falciparum W2
[3] = Maximum velocity against human liver microsomes; (n=6); format: ADME, Microsome
Procedure, shortened: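 Pooled human liver microsomes, 1 mg/mL, in NADPH regenerating buffer (1.25 mM βNADP+, 3.3 mM glucose-6-phosphate, 3.3 mM MgCl2). Mix preincubated 5 min at 37 °C, then started with glucose-6-phosphate dehydrogenase (1 unit/mL final). Substrate at 25–500 µM, 90 min at 37 °C. Stopped with ice-cold acetonitrile containing internal standard. Dihydrotriazine metabolite quantified by LC-MS/MS against synthetic standard curves. Vmax from Michaelis–Menten nonlinear fit using only ≤200 µM data, n=6.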

Compound	IC50 (Plasmodium falciparum [1])	IC50 (Plasmodium falciparum [2])	Vmax [3]
CC1(C)N=C(N)N=C(N)N1OCCCOc1cc(Cl)c(Cl)cc1Cl	0.02 ng/mL (≈ 0.0507 nM)	0.016 ng/mL (≈ 0.0405 nM)	
CC(C)/N=C(N)/N=C(/N)NOCCCOc1ccc(C(F)(F)F)cc1Cl	2230 ng/mL (≈ 5640 nM)	> 5000 ng/mL	15.4 nmol/min/mg
CC1(C)N=C(N)N=C(N)N1OCCCOc1ccc(OCC(F)(F)F)cc1Cl	0.022 ng/mL (≈ 0.0519 nM)	0.081 ng/mL (≈ 0.191 nM)	
CC1(C)N=C(N)N=C(N)N1OCCCOc1ccc(OC(F)(F)F)cc1	0.01 ng/mL (≈ 0.0266 nM)	0.052 ng/mL (≈ 0.139 nM)	
CC(C)/N=C(N)/N=C(/N)NOCCCOc1ccccc1OC(F)(F)F	> 2500 ng/mL	> 5000 ng/mL	13.3 nmol/min/mg
CCc1nc(N)nc(N)c1-c1ccc(Cl)cc1 [PYRIMETHAMINE]	1.2 ng/mL (≈ 4.82 nM)	130 ng/mL (≈ 523 nM)	
[H]/N=C(\N/C(=N/[H])Nc1ccc(Cl)cc1)NC(C)C [PROGUANIL]	> 5000 ng/mL	> 5000 ng/mL	19.6 nmol/min/mg
CC1(C)N=C(N)N=C(N)N1OCCCOc1ccc(Cl)c(Cl)c1	0.009 ng/mL (≈ 0.025 nM)	0.028 ng/mL (≈ 0.0777 nM)	
CC(C)NC(=N)NC(=N)NOCCCOc1cc(Cl)c(Cl)cc1Cl	877 ng/mL (≈ 2210 nM)	3790 ng/mL (≈ 9540 nM)	11.6 nmol/min/mg
CC1(C)N=C(N)N=C(N)N1OCCCOc1ccc(OC(F)(F)F)cc1Cl	0.01 ng/mL (≈ 0.0244 nM)	0.031 ng/mL (≈ 0.0756 nM)	
CC(C)NC(=N)NC(=N)NOCCCOc1ccc(Cl)c(Cl)c1	845 ng/mL (≈ 2330 nM)	2550 ng/mL (≈ 7040 nM)	27.7 nmol/min/mg
CC1(C)N=C(N)N=C(N)N1OCCCOc1ccccc1OC(F)(F)F	0.022 ng/mL (≈ 0.0586 nM)	0.053 ng/mL (≈ 0.141 nM)	
CC(C)NC(=N)NC(=N)NOCCCOc1ccc(OC(F)(F)F)cc1	> 2500 ng/mL	> 5000 ng/mL	13.5 nmol/min/mg
CC(C)/N=C(N)/N=C(/N)NOCCCOc1ccc(C(F)(F)F)cc1	> 2500 ng/mL	> 5000 ng/mL	10.8 nmol/min/mg
CC1(C)N=C(N)N=C(N)N1OCCCOc1ccc(C(F)(F)F)cc1	0.01 ng/mL (≈ 0.0278 nM)	0.063 ng/mL (≈ 0.175 nM)	
N=C(NOCCCOc1ccc(OC(F)(F)F)cc1)NC(=N)NC1CC1	> 2500 ng/mL	> 5000 ng/mL	
CC1(C)N=C(N)N=C(N)N1c1ccc(Cl)cc1 [CYCLOGUANIL]	0.328 ng/mL (≈ 1.3 nM)	> 2.5 ng/mL	
CC(C)/N=C(N)/N=C(/N)NOCCCOc1ccc(OCC(F)(F)F)cc1	> 2500 ng/mL	> 5000 ng/mL	18.7 nmol/min/mg
